Laboratory results reported in ChEMBL document CHEMBL1154780, “Synthesis of new linear guanidines and macrocyclic amidinourea derivatives endowed with high antifungal activity against Candida spp. and Aspergillus spp” (J Med Chem, 2009).
In brackets after ≈: the same amount, converted by molar mass.

Columns and labels:
Candida parapsilosis [1] = assay: Anticandidal activity against Candida parapsilosis 81E after 24 hrs by spectrophotometry; assay type: functional; details: Lodderomyces parapsilosis
Candida parapsilosis [2] = assay: Anticandidal activity against Candida parapsilosis ATCC 34136 after 24 hrs by spectrophotometry; assay type: functional; details: Lodderomyces parapsilosis, ATCC 34136, 24 h
Candida tropicalis = assay: Anticandidal activity against Candida tropicalis 86E after 24 hrs by spectrophotometry; assay type: functional
Candida albicans [3] = assay: Anticandidal activity against Candida albicans 4T after 24 hrs by spectrophotometry; assay type: functional
Pichia kudriavzevii [4] = assay: Anticandidal activity against Candida krusei 193T after 24 hrs by spectrophotometry; assay type: functional
Candida parapsilosis [5] = assay: Anticandidal activity against Candida parapsilosis 64E after 24 hrs by spectrophotometry; assay type: functional; details: Lodderomyces parapsilosis
Candida albicans [6] = assay: Anticandidal activity against Candida albicans ATCC 60193 after 24 hrs by spectrophotometry; assay type: functional; details: ATCC 60193, 24 h
Candida albicans [7] = assay: Anticandidal activity against Candida albicans 53T after 24 hrs by spectrophotometry; assay type: functional
Nakaseomyces glabratus = assay: Anticandidal activity against Candida glabrata 70E after 24 hrs by spectrophotometry; assay type: functional
Candida albicans [8] = assay: Anticandidal activity against Candida albicans 15T after 24 hrs by spectrophotometry; assay type: functional
Pichia kudriavzevii [9] = assay: Anticandidal activity against Candida krusei ATCC 14243 after 24 hrs by spectrophotometry; assay type: functional; details: ATCC 14243, 24 h
Aspergillus niger [10] = assay: Antifungal activity against Aspergillus niger isolated from patient sputum after 48 hrs by broth microdilution method; assay type: functional
Aspergillus fumigatus [11] = assay: Antifungal activity against Aspergillus fumigatus isolated from patient bronchoalveolar lavage fluid after 48 hrs by broth microdilution method; assay type: functional; details: Lung
Aspergillus terreus = assay: Antifungal activity against Aspergillus terreus isolated from patient bronchoalveolar lavage fluid after 48 hrs by broth microdilution method; assay type: functional; details: Lung
[12] = Therapeutic index, ratio of drug level reducing 50% viability of human lymphocytes at 37 degC to MIC50 for Candida sp.
How it was run: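 Index is the lymphocyte concentration giving 50% viability at 37 °C divided by MIC50 for each Candida species; lymphocytes were exposed to 0–50 μM.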

[13] = Cytotoxicity against human lymphocytes at 50 uM; assay type: cell-based; details: lymphocyte
How it was run: (§1)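 Human lymphocytes exposed to compound at concentrations between 0 and 50 μM, at both 25 and 37 °C; read-out is percent cell viability.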

[14] = Cytotoxicity against human lymphocytes at 40 uM; assay type: cell-based; details: lymphocyte; how it was run: as §1
Aspergillus fumigatus [15] = assay: Antifungal activity against Aspergillus fumigatus isolated from patient sputum after 48 hrs by broth microdilution method; assay type: functional
Aspergillus versicolor [16] = assay: Antifungal activity against Aspergillus versicolor isolated from patient sputum after 48 hrs by broth microdilution method; assay type: functional
Aspergillus flavus = assay: Antifungal activity against Aspergillus flavus isolated from patient sputum after 48 hrs by broth microdilution method; assay type: functional
Aspergillus niger [17] = assay: Antifungal activity against Aspergillus niger isolated from patient nasal swab after 48 hrs by broth microdilution method; assay type: functional
[18] = Therapeutic index, ratio of drug level reducing 50% viability of human lymphocytes at 25 degC to MIC50 for Candida sp.
Aspergillus versicolor [19] = assay: Antifungal activity against Aspergillus versicolor isolated from patient skin after 48 hrs by broth microdilution method; assay type: functional
[20] = Cytotoxicity against human lymphocytes assessed as cell viability up to 30 uM; assay type: cell-based, Lymphocyte; details: read-out: Activity; how it was run: as §1

| Structure (SMILES) | MIC (Candida parapsilosis [1]) | MIC (Candida parapsilosis [2]) | MIC (Candida tropicalis) | MIC (Candida albicans [3]) | MIC (Pichia kudriavzevii [4]) | MIC (Candida parapsilosis [5]) | MIC (Candida albicans [6]) | MIC (Candida albicans [7]) | MIC (Nakaseomyces glabratus) | MIC (Candida albicans [8]) | MIC (Pichia kudriavzevii [9]) | further results |
| --- | --- | --- | --- | --- | --- | --- | --- | --- | --- | --- | --- | --- |
| C=C(C)CNC(=N)NCCCCCCCCN1CCCCCCCCNC(=N)NC1=O | > 80 µM | > 80 µM | 40 µM (≈ 17.4 µg/mL) | 40 µM (≈ 17.4 µg/mL) | 80 µM (≈ 34.9 µg/mL) | > 80 µM | 20 µM (≈ 8.71 µg/mL) | 40 µM (≈ 17.4 µg/mL) | 80 µM (≈ 34.9 µg/mL) | 20 µM (≈ 8.71 µg/mL) | 40 µM (≈ 17.4 µg/mL) | – |
| N=C(NCCCCCCCCN1CCCCCCCCNC(=N)NC1=O)NCc1ccccc1 | 20 µM (≈ 9.43 µg/mL) | 80 µM (≈ 37.7 µg/mL) | 2.5 µM (≈ 1.18 µg/mL) | 2.5 µM (≈ 1.18 µg/mL) | 10 µM (≈ 4.72 µg/mL) | 20 µM (≈ 9.43 µg/mL) | 2.5 µM (≈ 1.18 µg/mL) | 2.5 µM (≈ 1.18 µg/mL) | 40 µM (≈ 18.9 µg/mL) | 5 µM (≈ 2.36 µg/mL) | 20 µM (≈ 9.43 µg/mL) | – |
| C/C=C/CNC(=N)NCCCCCCCCN1CCCCCCCCNC(=N)NC1=O | 5 µM (≈ 2.18 µg/mL) | 5 µM (≈ 2.18 µg/mL) | 1.25 µM (≈ 0.545 µg/mL) | 1.25 µM (≈ 0.545 µg/mL) | 5 µM (≈ 2.18 µg/mL) | 5 µM (≈ 2.18 µg/mL) | 2.5 µM (≈ 1.09 µg/mL) | 2.5 µM (≈ 1.09 µg/mL) | 20 µM (≈ 8.71 µg/mL) | 1.25 µM (≈ 0.545 µg/mL) | 5 µM (≈ 2.18 µg/mL) | MIC (Aspergillus niger [10]): 18 µM (≈ 7.84 µg/mL); MIC (Aspergillus fumigatus [11]): 36 µM (≈ 15.7 µg/mL); MIC (Aspergillus terreus): 73 µM (≈ 31.8 µg/mL); Ratio [12]: 1.9; Activity [13]: 43%; Activity [14]: 78%; MIC (Aspergillus fumigatus [15]): 73 µM (≈ 31.8 µg/mL); MIC (Aspergillus versicolor [16]): 18 µM (≈ 7.84 µg/mL); MIC (Aspergillus flavus): 36 µM (≈ 15.7 µg/mL); MIC (Aspergillus niger [17]): 18 µM (≈ 7.84 µg/mL); Ratio [18]: 2.4; MIC (Aspergillus versicolor [19]): 4 µM (≈ 1.74 µg/mL); viability [20]: 100% |
| OC(Cn1cncn1)(Cn1cncn1)c1ccc(F)cc1F [FLUCONAZOLE] | 13 µM (≈ 3.98 µg/mL) | 6.5 µM (≈ 1.99 µg/mL) | 52 µM (≈ 15.9 µg/mL) | 209 µM (≈ 64 µg/mL) | 418 µM (≈ 128 µg/mL) | 32 µM (≈ 9.8 µg/mL) | 0.8 µM (≈ 0.245 µg/mL) | 418 µM (≈ 128 µg/mL) | 209 µM (≈ 64 µg/mL) | 209 µM (≈ 64 µg/mL) | 209 µM (≈ 64 µg/mL) | – |
| CC(C)=CCNC(=N)NCCCCCCCCN1CCCCCCCCNC(=N)NC1=O | 40 µM (≈ 18 µg/mL) | > 80 µM | 20 µM (≈ 8.99 µg/mL) | 20 µM (≈ 8.99 µg/mL) | 20 µM (≈ 8.99 µg/mL) | > 80 µM | 40 µM (≈ 18 µg/mL) | 20 µM (≈ 8.99 µg/mL) | 80 µM (≈ 36 µg/mL) | 20 µM (≈ 8.99 µg/mL) | 10 µM (≈ 4.5 µg/mL) | – |
| CCC(C)n1ncn(-c2ccc(N3CCN(c4ccc(OCC5COC(Cn6cncn6)(c6ccc(Cl)cc6Cl)O5)cc4)CC3)cc2)c1=O (stereo not given) [ITRACONAZOLE] | – | – | – | – | – | – | – | – | – | – | – | MIC (Aspergillus niger [10]): 0.35 µM (≈ 0.247 µg/mL); MIC (Aspergillus fumigatus [11]): 0.04 µM (≈ 0.0282 µg/mL); MIC (Aspergillus terreus): 0.35 µM (≈ 0.247 µg/mL); MIC (Aspergillus fumigatus [15]): 0.35 µM (≈ 0.247 µg/mL); MIC (Aspergillus versicolor [16]): 0.02 µM (≈ 0.0141 µg/mL); MIC (Aspergillus flavus): 0.04 µM (≈ 0.0282 µg/mL); MIC (Aspergillus niger [17]): 0.35 µM (≈ 0.247 µg/mL); MIC (Aspergillus versicolor [19]): 0.35 µM (≈ 0.247 µg/mL) |
| N=C(N)NCCCCCCCCNCCCCCCCCNC(=N)NCC1CC1 | 20 µM (≈ 8.19 µg/mL) | 80 µM (≈ 32.8 µg/mL) | 5 µM (≈ 2.05 µg/mL) | 10 µM (≈ 4.1 µg/mL) | 10 µM (≈ 4.1 µg/mL) | 5 µM (≈ 2.05 µg/mL) | 20 µM (≈ 8.19 µg/mL) | 10 µM (≈ 4.1 µg/mL) | 20 µM (≈ 8.19 µg/mL) | 20 µM (≈ 8.19 µg/mL) | 5 µM (≈ 2.05 µg/mL) | – |
| N=C(N)NCCCCCCCCNCCCCCCCCNC(=N)N [IMINOCTADIENE] | 20 µM (≈ 7.11 µg/mL) | > 80 µM | 1.25 µM (≈ 0.444 µg/mL) | 80 µM (≈ 28.4 µg/mL) | 20 µM (≈ 7.11 µg/mL) | 40 µM (≈ 14.2 µg/mL) | 80 µM (≈ 28.4 µg/mL) | 40 µM (≈ 14.2 µg/mL) | 40 µM (≈ 14.2 µg/mL) | 80 µM (≈ 28.4 µg/mL) | 20 µM (≈ 7.11 µg/mL) | – |
| N=C(N)NCCCCCCCCN(CCCCCCCCNC(=N)N)C(=N)N | > 80 µM | > 80 µM | 1.25 µM (≈ 0.497 µg/mL) | 5 µM (≈ 1.99 µg/mL) | 40 µM (≈ 15.9 µg/mL) | > 80 µM | 5 µM (≈ 1.99 µg/mL) | 20 µM (≈ 7.95 µg/mL) | > 80 µM | 10 µM (≈ 3.98 µg/mL) | 10 µM (≈ 3.98 µg/mL) | – |
| C[C@@H]1[C@H](O)[C@@H](C)/C=C/C=C/C=C/C=C/C=C/C=C/C=C/[C@H](O[C@@H]2O[C@H](C)[C@@H](O)[C@H](N)[C@@H]2O)C[C@@H]2O[C@](O)(C[C@@H](O)C[C@@H](O)[C@H](O)CC[C@@H](O)C[C@@H](O)CC(=O)O[C@H]1C)C[C@H](O)[C@H]2C(=O)O [AMPHOTERICIN B] | – | – | – | – | – | – | – | – | – | – | – | MIC (Aspergillus niger [10]): 0.27 µM (≈ 0.25 µg/mL); MIC (Aspergillus fumigatus [11]): 0.27 µM (≈ 0.25 µg/mL); MIC (Aspergillus terreus): 1 µM (≈ 0.924 µg/mL); MIC (Aspergillus fumigatus [15]): 0.135 µM (≈ 0.125 µg/mL); MIC (Aspergillus versicolor [16]): 0.54 µM (≈ 0.499 µg/mL); MIC (Aspergillus flavus): 2.1 µM (≈ 1.94 µg/mL); MIC (Aspergillus niger [17]): 0.135 µM (≈ 0.125 µg/mL); MIC (Aspergillus versicolor [19]): 0.135 µM (≈ 0.125 µg/mL) |
| CC(C)=CCNC(=N)NCCCCCCCCNCCCCCCCCNC(=N)NCC=C(C)C | > 80 µM | > 80 µM | > 80 µM | 80 µM (≈ 39.3 µg/mL) | 80 µM (≈ 39.3 µg/mL) | > 80 µM | > 80 µM | 80 µM (≈ 39.3 µg/mL) | > 80 µM | > 80 µM | 40 µM (≈ 19.7 µg/mL) | – |
| C#CCNC(=N)NCCCCCCCCN1CCCCCCCCNC(=N)NC1=O | 80 µM (≈ 33.6 µg/mL) | 40 µM (≈ 16.8 µg/mL) | 5 µM (≈ 2.1 µg/mL) | 80 µM (≈ 33.6 µg/mL) | 40 µM (≈ 16.8 µg/mL) | 40 µM (≈ 16.8 µg/mL) | 2.5 µM (≈ 1.05 µg/mL) | 5 µM (≈ 2.1 µg/mL) | 80 µM (≈ 33.6 µg/mL) | 2.5 µM (≈ 1.05 µg/mL) | 80 µM (≈ 33.6 µg/mL) | – |
| CC(C)=CCNC(=N)NCCCCCCCCNCCCCCCCCNC(=N)N | 40 µM (≈ 16.9 µg/mL) | > 80 µM | 20 µM (≈ 8.47 µg/mL) | 80 µM (≈ 33.9 µg/mL) | 20 µM (≈ 8.47 µg/mL) | > 80 µM | 80 µM (≈ 33.9 µg/mL) | 80 µM (≈ 33.9 µg/mL) | 80 µM (≈ 33.9 µg/mL) | 40 µM (≈ 16.9 µg/mL) | 40 µM (≈ 16.9 µg/mL) | – |
